The values that follow come from ChEMBL document CHEMBL4270658, “Synthesis, in vitro and in vivo biological evaluation, COX-1/2 inhibition and molecular docking study of indole-N-acylhydrazone derivatives” (Bioorg Med Chem, 2018).

For one data set, the system named is Splenocyte. The experiment in a line: Immunomodulatory activity in BALB/c mouse splenocytes assessed as inhibition of concanavalin A-induced lymphocyte proliferation by measuring [methyl-3H]-thymidine uptake at 50 uM after 48 hrs. The data set is classed as functional. In a few lines:
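BALB/c splenocytes (5×10⁶ cells/well) in DMEM, triplicate, with concanavalin A (2 μg mL⁻¹) ± compound 48 h at 37 °C, 5% CO₂, then 1 μCi [methyl-³H]thymidine for 12 h; inhibition from thymidine uptake relative to control; dexamethasone positive control.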

Data set [1] in a line: Cytotoxicity against mouse J774 macrophages after 72 hrs by Alamar Blue assay. It counts as cell-based.
For data set [2], the system named is Mus musculus. Kind of data set: Acute toxicity in Swiss mouse assessed as occurence of irritability at 2000 mg/kg, po after 1 hr. The data set is classed as organism-based. Particulars: in vivo. In a few lines: (§1)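 Fixed-dose stepwise procedure following OECD acute oral toxicity guidelines; groups of 3 Swiss Mus musculus mice (20–35 g) dosed orally at 2000 mg kg⁻¹ and observed for clinical signs of pain, suffering and impending death. Test run in duplicate. Animals kept at 22 ± 3 °C, 12 h light/dark, free food and water.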

Data set [3] deals with Mus musculus. Kind of data set: Acute toxicity in Swiss mouse assessed as occurence of ptosis at 2000 mg/kg, po after 1 hr. The data set is classed as organism-based. The settings on record: in vivo. The method in brief: as §1
Data set [4] concerns Mus musculus. The experiment in a line: Acute toxicity in Swiss mouse assessed as effect on blood cell levels at 2000 mg/kg, po (reference value: 13.0 +/- 0.9 10^6/mm3). The data set is classed as organism-based. Particulars: in vivo.
Data set [5] relates to Mus musculus. Kind of data set: Acute toxicity in Swiss mouse assessed as effect on hemoglobin levels at 2000 mg/kg, po (reference value: 14.5 +/- 0.6 g/dl). It counts as organism-based. The settings on record: in vivo.
Data set [6] has as its system Mus musculus. The experiment in a line: Acute toxicity in Swiss mouse assessed as effect on hematocrit levels at 2000 mg/kg, po (reference value: 74.7 +/- 6.05%). The data set is classed as organism-based. The settings on record: in vivo.
Data set [7] has as its system Mus musculus. Kind of data set: Acute toxicity in Swiss mouse assessed as effect on mean corpuscular volume at 2000 mg/kg, po (reference value: 57.3 +/- 3.01 […]). It counts as organism-based. The settings on record: in vivo.
Data set [8] relates to Mus musculus. The experiment in a line: Acute toxicity in Swiss mouse assessed as effect on mean corpuscular hemoglobin level at 2000 mg/kg, po (reference value: 11.16 +/- 0.53 pg). The data set is classed as organism-based. The settings on record: in vivo.
Data set [9] relates to Mus musculus. Kind of data set: Acute toxicity in Swiss mouse assessed as effect on mean corpuscular hemoglobin concentration level at 2000 mg/kg, po (reference value: 19.5 +/- 0.94%). It counts as organism-based. Particulars: in vivo.
Data set [10] has as its system Mus musculus. Kind of data set: Acute toxicity in Swiss mouse assessed as effect on leukocyte level at 2000 mg/kg, po (reference value: 10.8 +/- 6.25 10^3/mm3). It counts as organism-based. Particulars: in vivo.
In data set [11] the test system is Mus musculus. Kind of data set: Acute toxicity in Swiss mouse assessed as mortality at 2000 mg/kg, po. The data set is classed as organism-based. Particulars: in vivo. In a few lines: as §1
In data set [12] the test system is Mus musculus. Kind of data set: Antiinflammatory activity in carrageenan-induced Swiss mouse assessed as inhibition of paw edema at 30 mg/kg, po pretreated for 1 hr followed by carrageenan challenge measured after 6 hrs by plethysmometric method. The data set is classed as functional.
The test system of data set [13] is Mus musculus. Kind of data set: Antiinflammatory activity in carrageenan-induced Swiss mouse assessed as inhibition of paw edema at 60 mg/kg, po pretreated for 1 hr followed by carrageenan challenge measured after 6 hrs by plethysmometric method. It counts as functional.
The subject of data set [14] is Mus musculus. The experiment in a line: Antiinflammatory activity in carrageenan-induced Swiss mouse assessed as paw volume at 60 mg/kg, po pretreated for 1 hr followed by carrageenan challenge measured after 1 hr by plethysmometric method (reference value: 59.39 +/- 10.59 […]). It counts as functional.
The target of data set [15] is T1, Prostaglandin G/H synthase 1 (Ovis aries, UniProt P05979).
T1 sequence (P05979 whole entry): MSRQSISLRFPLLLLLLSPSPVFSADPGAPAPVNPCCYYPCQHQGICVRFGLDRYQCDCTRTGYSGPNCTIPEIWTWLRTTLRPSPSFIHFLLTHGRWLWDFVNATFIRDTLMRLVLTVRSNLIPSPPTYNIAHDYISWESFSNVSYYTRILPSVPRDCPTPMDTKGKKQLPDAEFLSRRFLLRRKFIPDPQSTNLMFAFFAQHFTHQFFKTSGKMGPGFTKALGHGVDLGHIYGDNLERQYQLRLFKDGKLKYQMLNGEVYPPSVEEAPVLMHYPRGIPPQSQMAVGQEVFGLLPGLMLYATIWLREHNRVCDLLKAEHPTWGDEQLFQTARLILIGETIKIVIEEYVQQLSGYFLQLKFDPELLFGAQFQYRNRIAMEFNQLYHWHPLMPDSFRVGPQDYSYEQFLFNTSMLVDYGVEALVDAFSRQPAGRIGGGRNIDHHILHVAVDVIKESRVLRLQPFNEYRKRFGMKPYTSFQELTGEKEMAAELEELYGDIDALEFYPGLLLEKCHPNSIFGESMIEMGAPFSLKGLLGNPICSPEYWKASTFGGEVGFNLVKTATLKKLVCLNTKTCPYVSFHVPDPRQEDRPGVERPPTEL
Kind of data set: Inhibition of ovine COX-1 using arachidonic acid as substrate preincubated for 5 mins followed by substrate addition measured after 1 hr.

In data set [16] the target is T2, Prostaglandin G/H synthase 2 (Homo sapiens, UniProt P35354).
T2 sequence (P35354 whole entry): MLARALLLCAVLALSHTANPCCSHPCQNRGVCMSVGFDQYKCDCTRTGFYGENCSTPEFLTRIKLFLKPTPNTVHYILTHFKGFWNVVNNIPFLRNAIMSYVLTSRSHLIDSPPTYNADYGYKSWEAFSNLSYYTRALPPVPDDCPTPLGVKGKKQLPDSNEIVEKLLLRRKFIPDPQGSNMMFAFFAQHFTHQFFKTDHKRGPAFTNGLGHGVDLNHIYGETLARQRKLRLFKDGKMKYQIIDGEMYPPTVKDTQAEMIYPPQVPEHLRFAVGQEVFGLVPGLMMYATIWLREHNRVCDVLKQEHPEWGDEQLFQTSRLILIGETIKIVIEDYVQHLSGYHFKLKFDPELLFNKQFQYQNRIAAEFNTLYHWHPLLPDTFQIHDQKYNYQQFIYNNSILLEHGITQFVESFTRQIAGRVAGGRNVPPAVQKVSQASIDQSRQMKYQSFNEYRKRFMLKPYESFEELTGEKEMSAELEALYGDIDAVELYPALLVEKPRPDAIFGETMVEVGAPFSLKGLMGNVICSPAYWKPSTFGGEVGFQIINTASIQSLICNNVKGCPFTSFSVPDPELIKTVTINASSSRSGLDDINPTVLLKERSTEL
Kind of data set: Inhibition of recombinant N-terminal His6-tagged human COX-2 expressed in Baculovirus infected Sf21 cells using arachidonic acid as substrate preincubated for 5 mins followed by substrate addition measured after 1 hr. It counts as cell-based.

Data set [17] in a line: Selectivity index, ratio of IC50 for ovine COX-1 to IC50 for recombinant N-terminal His6-tagged human COX-2. In a few lines: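 COX-1 or COX-2 in 100 mM Tris-HCl pH 8.0 with hematin, compound (in DMSO, 1.5–100 μM) preincubated 5 min at room temperature; started with arachidonic acid plus TMPD, absorbance at 610 nm after 1 h; triplicate; IC50 calculated, selectivity index from COX-1 and COX-2 IC50s.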

The test system of data set [18] is Mus musculus. The experiment in a line: Antiinflammatory activity in carrageenan-induced Swiss mouse assessed as inhibition of paw edema at 10 mg/kg, po pretreated for 1 hr followed by carrageenan challenge measured after 2 hrs by plethysmometric method. It counts as functional.
Data set [19] concerns Mus musculus. Kind of data set: Antiinflammatory activity in carrageenan-induced Swiss mouse assessed as inhibition of paw edema at 10 mg/kg, po pretreated for 1 hr followed by carrageenan challenge measured after 6 hrs by plethysmometric method. It counts as functional.

The inhibition is how much of the control response was suppressed. The term CC50 denotes the concentration that lowers cell viability or growth by half. Read a high CC50 as lower toxicity to the cells. What is called inhibition in vivo is the change of the read-out against control, counted positive when it falls. Broadly, the IC50 is the concentration at which inhibition is half-maximal. Regarding `N#CCC(=O)N/N=C/c1c[nH]c2ccc(Br)cc12`, in the data set with Splenocyte, the inhibition at 50 µM amounted to 62.7%. Besides, the CC50 at 72 h in data set [1] stood at 144 µM. The Activity result in the data set on Mus musculus [2] is “Non-Toxic”; with Mus musculus [3] it was “Non-Toxic”; in the data set on Mus musculus [4], 8.4 ×10⁶ /mm3; with Mus musculus [5], 14.1 g/dL; in the data set on Mus musculus [6] it was 57.6%; in the data set on Mus musculus [7], 53.6 fL. Besides, the Activity is 16.8 pg in the data set on Mus musculus [8]; 32.9% with Mus musculus [9]; 5.9 ×10³ /mm3 in the data set with Mus musculus [10]; “Non-Toxic” in the data set on Mus musculus [11]; 48.33 mL with Mus musculus [14]. In addition, the inhibition in vivo at 30 mg/kg with Mus musculus [12] stood at 61.8%. In addition, the inhibition in vivo at 60 mg/kg with Mus musculus [13] came out at 66.3%. In addition, the IC50 was determined as 0.18 µM in data set [15] and 0.25 µM in data set [16]. Also, the Ratio IC50 in [17] was 0.72.
Turning to `N#CCC(=O)N/N=C/c1c[nH]c2c1ccc1ccccc12`, the inhibition at 50 µM in the data set with Splenocyte was 1.2%. Besides, the CC50 at 72 h in [1] was 78.5 µM.
Regarding `Cc1ccc2[nH]cc(/C=N/NC(=O)CC#N)c2c1`, the inhibition at 50 µM in the data set with Splenocyte came to 15.4%. The compound further returned a CC50 at 72 h in data set [1] of 200 µM.
On the same counts, the results for `N#CCC(=O)N/N=C/c1c[nH]c2cccc([N+](=O)[O-])c12` are 31% and 66 µM.
As to `COc1ccc2c(c1)c(CC(=O)O)c(C)n2C(=O)c1ccc(Cl)cc1` [INDOMETHACIN], the figures for the inhibition in vivo at 10 mg/kg with Mus musculus [18] and with Mus musculus [19] were 72.4% and 84.1%, respectively.
Regarding `Cc1cccc2c(/C=N/NC(=O)CC#N)c[nH]c12`, the inhibition at 50 µM in the data set on Splenocyte came out at 52.2%. The same compound registered a CC50 at 72 h in data set [1] of 146 µM.
